Source: ChEMBL document CHEMBL1151755, “Crystal structure of the peroxisome proliferator-activated receptor gamma (PPARgamma) ligand binding domain complexed with a novel partial agonist: a new region of the hydrophobic pocket could be exploited for drug design” (J Med Chem, 2008)
The source made the active and inactive calls. The rule behind the calls is not given here.

Legend:
Format in all cases: cell-based
Conditions in all cases: HepG2
[1] = target: T1, Oxysterols receptor LXR-beta (Homo sapiens) (UniProt P55055); test: Increase in transcriptional activity of LXRbeta ligand binding domain expressed in human Hep G2 cells co-transfected with Gal4-DBD by luciferase reporter gene assay
T1 sequence (whole entry): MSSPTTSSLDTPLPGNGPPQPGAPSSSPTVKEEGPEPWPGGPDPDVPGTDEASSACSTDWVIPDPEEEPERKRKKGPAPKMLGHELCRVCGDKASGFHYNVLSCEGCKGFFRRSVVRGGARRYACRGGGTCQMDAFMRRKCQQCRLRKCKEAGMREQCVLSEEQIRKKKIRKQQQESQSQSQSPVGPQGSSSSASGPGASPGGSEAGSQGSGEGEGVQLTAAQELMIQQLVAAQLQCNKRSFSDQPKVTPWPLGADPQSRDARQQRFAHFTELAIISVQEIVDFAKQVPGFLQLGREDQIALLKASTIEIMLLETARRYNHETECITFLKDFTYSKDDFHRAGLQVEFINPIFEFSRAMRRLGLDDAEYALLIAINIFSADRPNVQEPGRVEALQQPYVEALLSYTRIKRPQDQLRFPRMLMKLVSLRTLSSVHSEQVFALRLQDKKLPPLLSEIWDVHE
Outline: (§1)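 HepG2 cells transfected for 4 h by calcium phosphate coprecipitation with 100 ng pGal4UAS-luciferase, 50 ng Gal4-LBD receptor vector and 300 ng CMV-β-galactosidase plasmid for normalization. Cells were washed in PBS, then refed with serum-free DMEM/F-12 containing penicillin/streptomycin and compound or 0.1% ethanol vehicle for 20 h. Luciferase read-out was normalized to β-galactosidase. Experiments were repeated at least three times.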

[2] = target: T2, Peroxisome proliferator-activated receptor delta (Homo sapiens) (UniProt Q03181); test: Increase in transcriptional activity of human PPARbeta/delta ligand binding domain expressed in human Hep G2 cells co-transfected with Gal4-DBD by luciferase reporter gene assay; outline: as §1
T2 sequence (whole entry): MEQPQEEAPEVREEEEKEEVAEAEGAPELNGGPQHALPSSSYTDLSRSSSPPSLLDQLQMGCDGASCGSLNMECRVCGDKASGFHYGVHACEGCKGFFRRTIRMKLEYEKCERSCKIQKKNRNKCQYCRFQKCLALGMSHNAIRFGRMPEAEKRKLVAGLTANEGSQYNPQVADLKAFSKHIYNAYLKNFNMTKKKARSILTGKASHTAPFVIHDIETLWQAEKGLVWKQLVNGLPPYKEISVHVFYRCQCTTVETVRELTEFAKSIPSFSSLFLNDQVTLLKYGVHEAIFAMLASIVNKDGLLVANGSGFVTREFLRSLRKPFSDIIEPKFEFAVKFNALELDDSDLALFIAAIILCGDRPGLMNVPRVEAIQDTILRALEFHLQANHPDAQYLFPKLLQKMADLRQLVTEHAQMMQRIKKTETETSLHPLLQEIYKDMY

[3] = target: T3, Bile acid receptor (Homo sapiens) (UniProt Q96RI1); test: Increase in transcriptional activity of FXR ligand binding domain expressed in human Hep G2 cells co-transfected with Gal4-DBD by luciferase reporter gene assay; outline: as §1
T3 sequence (whole entry): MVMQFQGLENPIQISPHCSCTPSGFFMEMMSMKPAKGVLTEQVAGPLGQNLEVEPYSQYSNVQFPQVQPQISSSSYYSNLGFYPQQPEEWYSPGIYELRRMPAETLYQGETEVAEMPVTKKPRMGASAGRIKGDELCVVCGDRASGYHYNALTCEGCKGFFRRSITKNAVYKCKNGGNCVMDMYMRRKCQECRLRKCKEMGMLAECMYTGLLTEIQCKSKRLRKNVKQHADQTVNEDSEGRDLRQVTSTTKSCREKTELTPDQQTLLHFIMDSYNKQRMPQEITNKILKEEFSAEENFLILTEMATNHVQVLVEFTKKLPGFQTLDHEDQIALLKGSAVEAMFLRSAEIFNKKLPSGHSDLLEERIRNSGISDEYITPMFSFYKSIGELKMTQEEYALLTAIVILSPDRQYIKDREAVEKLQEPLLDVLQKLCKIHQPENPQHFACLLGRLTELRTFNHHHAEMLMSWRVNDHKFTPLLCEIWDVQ

[4] = target: T4, Hepatocyte nuclear factor 4-alpha (Homo sapiens) (UniProt P41235); test: Increase in transcriptional activity of HNF-4alpha ligand binding domain expressed in human Hep G2 cells co-transfected with Gal4-DBD by luciferase reporter gene assay; outline: as §1
T4 sequence (whole entry): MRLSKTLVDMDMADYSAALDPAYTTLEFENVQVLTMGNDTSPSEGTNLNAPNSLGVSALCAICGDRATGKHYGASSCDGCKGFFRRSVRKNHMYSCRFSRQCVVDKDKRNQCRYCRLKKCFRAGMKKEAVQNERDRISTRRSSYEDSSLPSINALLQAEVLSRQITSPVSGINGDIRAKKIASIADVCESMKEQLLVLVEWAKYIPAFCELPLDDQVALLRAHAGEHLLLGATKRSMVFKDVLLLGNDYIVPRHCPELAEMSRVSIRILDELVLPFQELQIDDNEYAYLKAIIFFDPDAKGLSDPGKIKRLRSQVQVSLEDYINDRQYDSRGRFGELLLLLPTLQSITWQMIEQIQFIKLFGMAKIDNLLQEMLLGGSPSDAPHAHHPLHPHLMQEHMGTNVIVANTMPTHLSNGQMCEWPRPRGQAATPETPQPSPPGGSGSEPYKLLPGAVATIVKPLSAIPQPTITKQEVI

[5] = target: T5, Retinoic acid receptor alpha (Homo sapiens) (UniProt P10276); test: Increase in transcriptional activity of RARalpha ligand binding domain expressed in human Hep G2 cells co-transfected with Gal4-DBD by luciferase reporter gene assay; outline: as §1
T5 sequence (whole entry): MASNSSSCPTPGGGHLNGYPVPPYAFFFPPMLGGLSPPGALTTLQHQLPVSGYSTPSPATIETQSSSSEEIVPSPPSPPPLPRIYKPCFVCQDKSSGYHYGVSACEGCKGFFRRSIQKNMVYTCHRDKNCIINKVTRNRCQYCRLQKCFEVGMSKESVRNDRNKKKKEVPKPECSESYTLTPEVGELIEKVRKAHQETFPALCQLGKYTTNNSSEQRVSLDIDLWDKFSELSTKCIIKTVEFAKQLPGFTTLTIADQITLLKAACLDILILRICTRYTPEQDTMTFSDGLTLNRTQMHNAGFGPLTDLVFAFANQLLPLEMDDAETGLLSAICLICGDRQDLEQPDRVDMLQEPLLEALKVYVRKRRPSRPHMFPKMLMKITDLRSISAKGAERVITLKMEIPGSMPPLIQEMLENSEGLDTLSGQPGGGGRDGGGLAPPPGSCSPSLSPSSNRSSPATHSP

Row | Activity [1] | Activity [2] | Activity [3] | Activity [4] | Activity [5] | Compound
1 | inactive | inactive | inactive | inactive | inactive | O=C(O)[C@H](Cc1ccccc1)Oc1ccc(-c2ccccc2)cc1
2 | inactive | inactive | inactive | inactive | inactive | O=C(O)[C@@H](Cc1ccccc1)Oc1ccc(-c2ccccc2)cc1
